Source: ChEMBL document CHEMBL1147338, “Production of an anti-allergic triterpene bryonolic acid, by plant cell cultures” (J Nat Prod, 1993)
Active and inactive are the calls of the source. The rule behind the calls is not given here.

Experiments:
Mus musculus [1] = experiment: Antiallergic activity in ip dosed ddY mouse assessed as inhibition of passive cutaneous anaphylaxis administered 15 mins before egg albumin challenge; assay type: functional; conditions: read-out: ID50 (the source's name)
Outline: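 Passive cutaneous anaphylaxis: anti-egg-albumin antiserum injected into both ears 48 h before iv egg albumin plus Evans Blue. Intraperitoneal dosing 15 min before antigen; dye leakage per ear measured spectrophotometrically after 30 min. ID50 (mg/kg) given as dose giving 50% inhibition.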

Mus musculus [2] = experiment: Antiallergic activity in po dosed ddY mouse assessed as inhibition of passive cutaneous anaphylaxis administered 30 mins before egg albumin challenge; assay type: functional; conditions: read-out: ID50 (the source's name)
Outline: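 Passive cutaneous anaphylaxis in mice: ear sensitization with anti-egg-albumin antiserum 48 h before iv egg albumin with Evans Blue; oral dosing 30 min before antigen; ear dye leakage read spectrophotometrically 30 min after challenge.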

[3] = target: T1, Aldo-keto reductase family 1 member D1 (Rattus norvegicus) (UniProt P31210); experiment: Inhibition of rat liver 3-ketosteroid 5-beta-reductase
T1 sequence (whole entry): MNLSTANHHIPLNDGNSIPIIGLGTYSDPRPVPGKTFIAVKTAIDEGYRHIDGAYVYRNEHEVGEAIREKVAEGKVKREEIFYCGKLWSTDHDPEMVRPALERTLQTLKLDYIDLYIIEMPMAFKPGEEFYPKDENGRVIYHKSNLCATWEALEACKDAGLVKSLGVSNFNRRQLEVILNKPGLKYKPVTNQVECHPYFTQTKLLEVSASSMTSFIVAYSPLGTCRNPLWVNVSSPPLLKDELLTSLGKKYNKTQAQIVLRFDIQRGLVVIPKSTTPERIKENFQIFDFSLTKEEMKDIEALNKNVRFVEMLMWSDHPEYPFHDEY

Mus musculus [4] = experiment: Antiallergic activity in ddY mouse assessed as inhibition sheep erythrocytes-induced arthus reaction at 30 mg/kg, po administered 30 mins before induction of arthus reaction; assay type: functional
Outline: (§1)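 Male ddY mice (4-week-old, 16–18 g) sensitized by iv sheep erythrocytes 19 and 5 days before Arthus reaction, induced by sc sheep erythrocytes into right paw. Oral dosing 30 min before induction; edema scored as right minus left paw thickness, expressed as % inhibition of control.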

Mus musculus [5] = experiment: Antiallergic activity in ddY mouse assessed as inhibition picryl chloride-induced contact dermatitis at 30 mg/kg, po administered 3 hrs after picryl chloride challenge measured after 24 hrs
Mus musculus [6] = experiment: Acute toxicity in ddY mouse at 4 g/kg, po; assay type: organism-based; conditions: in vivo, 4000 mg/kg
Outline: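 Mice dosed orally at 4 g/kg; lethality recorded as the read-out for acute toxicity.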

Mus musculus [7] = experiment: Antiallergic activity in ddY mouse assessed as inhibition sheep erythrocytes-induced arthus reaction at 300 mg/kg, po administered 30 mins before induction of arthus reaction; assay type: functional; outline: as §1
Mus musculus [8] = experiment: Antiallergic activity in ddY mouse assessed as inhibition sheep erythrocytes-induced arthus reaction at 600 mg/kg, po administered 30 mins before induction of arthus reaction; assay type: functional; outline: as §1
Mus musculus [9] = experiment: Antiallergic activity in ddY mouse assessed as inhibition picryl chloride-induced contact dermatitis at 75 mg/kg, po administered 3 hrs after picryl chloride challenge measured after 24 hrs
Mus musculus [10] = experiment: Antiallergic activity in ddY mouse assessed as inhibition picryl chloride-induced contact dermatitis at 150 mg/kg, po administered 3 hrs after picryl chloride challenge measured after 24 hrs
Mus musculus [11] = experiment: Antiallergic activity in ddY mouse assessed as inhibition picryl chloride-induced contact dermatitis at 300 mg/kg, po administered 3 hrs after picryl chloride challenge measured after 24 hrs

For `CC1(C)[C@@H](OC(=O)c2ccccc2C(=O)[O-])CC[C@]2(C)C3=C(CC[C@@H]12)[C@@]1(C)CC[C@@]2(C)CC[C@@](C)(COC(=O)c4ccccc4C(=O)[O-])C[C@H]2[C@]1(C)CC3.[K+].[K+]`, which ED50 (Mus musculus [1]) is on record?
Its ED50 is 41.4 mg/kg.

And the ED50 (Mus musculus [2])?
Its ED50 is 92.5 mg/kg.

Which Activity [3] does the source give for `CC1(C)[C@@H](O)CC[C@]2(C)C3=C(CC[C@@H]12)[C@@]1(C)CC[C@@]2(C)CC[C@@](C)(C(=O)O)C[C@H]2[C@]1(C)CC3` [BRYONOLIC ACID] here?
The Activity was “inactive”.

What about the ED50 (Mus musculus [1]) of the same molecule?
The ED50 was 376 mg/kg.

Which results are given for `C[C@]12C=CC(=O)C=C1CC[C@@H]1[C@@H]2[C@@H](O)C[C@@]2(C)[C@H]1CC[C@]2(O)C(=O)COC(=O)CCC(=O)O` [PREDNISOLONE HEMISUCCINATE]?
inhibition in vivo at 30 mg/kg (Mus musculus [4]): 37.4%; inhibition in vivo at 30 mg/kg (Mus musculus [5]): 41%

For `CC1(C)[C@@H](O)CC[C@]2(C)[C@H]3C(=O)C=C4[C@@H]5C[C@@](C)(C(=O)O)CC[C@]5(C)CC[C@@]4(C)[C@]3(C)CC[C@@H]12`, which Activity [3] is on record?
Its Activity is “Active”.

`CC1(C)[C@@H](O)CC[C@]2(C)C3=C(CC[C@@H]12)[C@@]1(C)CC[C@@]2(C)CC[C@@](C)(COC(=O)CCC(=O)[O-])C[C@H]2[C@]1(C)CC3.[K+]` was tested. Which ED50 (Mus musculus [1]) did it give?
The ED50 was greater than 400 mg/kg.

How did the Activity (Mus musculus [6]) turn out when `CC1(C)[C@@H](OC(=O)CCC(=O)[O-])CC[C@]2(C)C3=C(CC[C@@H]12)[C@@]1(C)CC[C@@]2(C)CC[C@@](C)(C(=O)[O-])C[C@H]2[C@]1(C)CC3.[K+].[K+]` was run?
Its Activity is “Non-toxic”.

What about the ED50 (Mus musculus [1]) of the same molecule?
The ED50 was 55.3 mg/kg.

And the ED50 (Mus musculus [2])?
Its ED50 is 63.7 mg/kg.

What about the inhibition in vivo at 300 mg/kg (Mus musculus [7]) of the same molecule?
Its inhibition in vivo at 300 mg/kg is 35.3%.

What about the inhibition in vivo at 600 mg/kg (Mus musculus [8]) of the same molecule?
The inhibition in vivo at 600 mg/kg was 62.4%.

And the inhibition in vivo at 75 mg/kg (Mus musculus [9])?
Its inhibition in vivo at 75 mg/kg is 34%.

What about the inhibition in vivo at 150 mg/kg (Mus musculus [10]) of the same molecule?
The inhibition in vivo at 150 mg/kg was 40.7%.

What about the inhibition in vivo at 300 mg/kg (Mus musculus [11]) of the same molecule?
The inhibition in vivo at 300 mg/kg was 53%.

How did the ED50 (Mus musculus [1]) turn out when `CC1(C)[C@@H](OC(=O)c2ccccc2C(=O)[O-])CC[C@]2(C)C3=C(CC[C@@H]12)[C@@]1(C)CC[C@@]2(C)CC[C@@](C)(C(=O)[O-])C[C@H]2[C@]1(C)CC3.[K+].[K+]` was run?
Its ED50 is 34.2 mg/kg.

What about the ED50 (Mus musculus [2]) of the same molecule?
Its ED50 is 172 mg/kg.

Which ED50 (Mus musculus [1]) does the source give for `CC1(C)[C@@H](OC(=O)CCC(=O)[O-])CC[C@]2(C)C3=C(CC[C@@H]12)[C@@]1(C)CC[C@@]2(C)CC[C@@](C)(CO)C[C@H]2[C@]1(C)CC3.[K+]` here?
Its ED50 is 50.3 mg/kg.

How did the ED50 (Mus musculus [1]) turn out when `CC1(C)[C@@H](OC(=O)CCC(=O)[O-])CC[C@]2(C)C3=C(CC[C@@H]12)[C@@]1(C)CC[C@@]2(C)CC[C@@](C)(COC(=O)CCC(=O)[O-])C[C@H]2[C@]1(C)CC3.[K+].[K+]` was run?
The ED50 was 52.4 mg/kg.

`CC1(C)[C@@H](O)CC[C@]2(C)C3=C(CC[C@@H]12)[C@@]1(C)CC[C@@]2(C)CC[C@@](C)(CO)C[C@H]2[C@]1(C)CC3` was tested. Which ED50 (Mus musculus [1]) did it give?
Its ED50 is 315 mg/kg.

`COc1ccc(/C=C/C(=O)Nc2ccccc2C(=O)O)cc1OC` [TRANILAST] was tested. Which ED50 (Mus musculus [1]) did it give?
The ED50 was 152 mg/kg.

`CC1(C)[C@@H](OC(=O)CCC(=O)[O-])CC[C@]2(C)C3=CC[C@@]4(C)[C@@H]5C[C@](C)(C(=O)[O-])CC[C@]5(C)CC[C@]4(C)C3=CC[C@@H]12.[K+].[K+]` was tested. Which ED50 (Mus musculus [1]) did it give?
Its ED50 is 92.4 mg/kg.
